In ChEMBL document CHEMBL1137474, “Synthesis, DNA binding, and cytotoxicity studies of pyrrolo[2,1-c][1,4]benzodiazepine-anthraquinone conjugates” (Bioorg Med Chem, 2007):
pIC50: −log10 of the molar value.

Experiments:
[1] = tested on: DNA; experiment: Binding affinity for calf thymus DNA at 20 uM after 18 hrs by thermal denaturation assay; assay type: nucleic-acid assay; conditions: Bos taurus
[2] = tested on: SiHa; experiment: Cytotoxicity against human SiHa cells by sulforhodamine B assay; assay type: functional, cell-based
How it was run: (§1)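 Cells in RPMI 1640 with 10% FBS and 2 mM L-glutamine, seeded at densities suited to doubling time, preincubated 24 h at 37 °C, 5% CO2. Drug added for a further 48 h. Fixed with cold TCA (final 10%) for 60 min at 4 °C, then SRB-stained. Bound dye eluted with 10 mM Tris base and read at 540 nm (690 nm reference). Growth taken relative to control wells. IC50 read from dose-response graphs. Triplicate wells, three repeat experiments.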

[3] = tested on: PC-3; experiment: Cytotoxicity against human PC3 cells by sulforhodamine B assay; assay type: functional, cell-based; how it was run: as §1
[4] = tested on: COLO 205; experiment: Cytotoxicity against human Colo205 cells by sulforhodamine B assay; assay type: functional, cell-based; how it was run: as §1
[5] = tested on: A2780; experiment: Cytotoxicity against human A2780 cells by sulforhodamine B assay; assay type: functional, cell-based; how it was run: as §1
[6] = tested on: MCF7; experiment: Cytotoxicity against human MCF7 cells by sulforhodamine B assay; assay type: functional, cell-based; how it was run: as §1
[7] = tested on: HOP-62; experiment: Cytotoxicity against human Hop62 cells by sulforhodamine B assay; assay type: functional, cell-based; how it was run: as §1
[8] = tested on: ZR-75-1; experiment: Cytotoxicity against human ZR-75-1 cells by sulforhodamine B assay; assay type: functional, cell-based; how it was run: as §1

| SMILES | ΔTm [1] [°C] | pIC50 [2] | pIC50 [3] | pIC50 [4] | pIC50 [5] | pIC50 [6] | pIC50 [7] | pIC50 [8] |
| --- | --- | --- | --- | --- | --- | --- | --- | --- |
| COc1cc2c(cc1OCCCCOc1ccc(OCCCCOc3cc4c(cc3OC)C(=O)N3CCC[C@H]3C=N4)c3c1C(=O)c1ccccc1C3=O)N=C[C@@H]1CCCN1C2=O | 1.6 | 5.05 | 5.15 | 5.00 | 5.00 | 5.05 |  |  |
| COc1cccc2c1C(=O)c1c(O)c3c(c(O)c1C2=O)C[C@@](O)(C(=O)CO)C[C@@H]3O[C@H]1C[C@H](N)[C@H](O)[C@H](C)O1 [DOXORUBICIN] |  | 5.82 | 6.30 | 5.70 | 6.30 | 6.30 | 6.00 | 6.22 |
| COc1cc2c(cc1OCCCC(=O)Nc1cccc3c1C(=O)c1ccccc1C3=O)N=C[C@@H]1CCCN1C2=O | 9.1 | 5.74 | 6.10 | 5.74 | 6.30 | 5.85 | 6.10 | 6.30 |
| COc1cc2c(cc1OCCCCCOc1ccc(OCCCCCOc3cc4c(cc3OC)C(=O)N3CCC[C@H]3C=N4)c3c1C(=O)c1ccccc1C3=O)N=C[C@@H]1CCCN1C2=O | 6 | 6.10 | 6.00 | > 6.00 | 6.30 | 5.92 | 5.85 | 5.82 |
| COc1cc2c(cc1OCCCCC(=O)Nc1cccc3c1C(=O)c1ccccc1C3=O)N=C[C@@H]1CCCN1C2=O | 5.2 | 5.92 | 6.10 | > 6.00 | 6.30 | 6.22 | 6.00 | 6.30 |
| COc1cc2c(cc1OCCCOc1ccc(OCCCOc3cc4c(cc3OC)C(=O)N3CCC[C@H]3C=N4)c3c1C(=O)c1ccccc1C3=O)N=C[C@@H]1CCCN1C2=O | 17.9 | 6.10 | 6.22 | > 6.00 | 6.22 | 6.22 | > 6.00 | 6.30 |
